{
  "source": "ChEMBL document CHEMBL1143929",
  "about": "“Synthesis and antiprotozoal activity of novel bis-benzamidino imidazo[1,2-a]pyridines and 5,6,7,8-tetrahydro-imidazo[1,2-a]pyridines” (Bioorg Med Chem, 2008)",
  "key": {"[1]": {"system": "Trypanosoma brucei rhodesiense", "experiment": "Antitrypanosomal activity against Trypanosoma brucei rhodesiense STIB900 infected mouse model assessed as survival at 5 mg/kg, ip after 4 days", "format": "functional", "conditions": "route intraperitoneal", "procedure,_shortened": "(§1)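 Acute African trypanosomiasis model in mice infected with T. b. rhodesiense STIB900. Diamidines were given intraperitoneally and prodrugs orally, dosed over 4 days. Read-outs were cures (mice surviving parasite-free for 60 days, out of 4) and average days of survival, compared against untreated infected controls.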"}, "L6": {"system": "L6", "experiment": "Cytotoxicity against rat L6 cells", "format": "cell-based"}, "Plasmodium falciparum": {"system": "Plasmodium falciparum", "experiment": "Antiprotozoal activity against Plasmodium falciparum K1", "format": "functional, organism-based"}, "[2]": {"system": "Trypanosoma brucei rhodesiense", "experiment": "Antiprotozoan activity against Trypanosoma brucei rhodesiense STIB900", "format": "functional, organism-based"}, "[3]": {"experiment": "Binding affinity to DNA"}, "[4]": {"system": "Trypanosoma brucei rhodesiense", "experiment": "Antitrypanosomal activity against Trypanosoma brucei rhodesiense STIB900 infected mouse model assessed as survival at 20 mg/kg, ip after 4 days", "format": "functional", "conditions": "route intraperitoneal", "procedure,_shortened": "as §1"}, "[5]": {"system": "Trypanosoma brucei rhodesiense", "experiment": "Antitrypanosomal activity against Trypanosoma brucei rhodesiense STIB900 infected mouse model assessed as survival at 25 mg/kg, po after 4 days", "format": "functional", "procedure,_shortened": "as §1"}, "[6]": {"system": "Trypanosoma brucei rhodesiense", "experiment": "Antitrypanosomal activity against Trypanosoma brucei rhodesiense STIB900 infected mouse model assessed as survival at 5 mg/kg, po after 4 days", "format": "functional", "procedure,_shortened": "as §1"}},
  "data": [
    {"smiles": "Cc1c(-c2ccc(C(=N)N)cc2)cn2cc(-c3ccc(C(=N)N)cc3)nc2c1C", "values": [
      {"measurement": "Survival", "setting": "[1]", "result": ">39.5", "unit": "days"},
      {"measurement": "IC50", "setting": "L6", "result": 4700, "unit": "nM"},
      {"measurement": "IC50", "setting": "Plasmodium falciparum", "result": 63, "unit": "nM"},
      {"measurement": "IC50", "setting": "[2]", "result": 15, "unit": "nM"}
    ]},
    {"smiles": "N=C(N)c1ccc(-c2ccc3nc(-c4ccc(C(=N)N)cc4)cn3c2)cc1", "values": [
      {"measurement": "IC50", "setting": "L6", "result": 2500, "unit": "nM"},
      {"measurement": "Kd", "setting": "[3]", "result": 20, "unit": "nM"},
      {"measurement": "Survival", "setting": "[4]", "result": 22, "unit": "days"},
      {"measurement": "IC50", "setting": "Plasmodium falciparum", "result": 92, "unit": "nM"},
      {"measurement": "IC50", "setting": "[2]", "result": 7.5, "unit": "nM"}
    ]},
    {"smiles": "CO/N=C(\\N)c1ccc(-c2cn3cc(-c4ccc(/C(N)=N\\OC)cc4)nc3cc2C)cc1", "values": [
      {"measurement": "IC50", "setting": "L6", "result": 17000, "unit": "nM"},
      {"measurement": "Survival", "setting": "[5]", "result": 14.5, "unit": "days"},
      {"measurement": "IC50", "setting": "Plasmodium falciparum", "result": 880, "unit": "nM"},
      {"measurement": "IC50", "setting": "[2]", "result": 1740, "unit": "nM"}
    ]},
    {"smiles": "N=C(N)c1ccc(-c2cn3c(n2)CCC(c2ccc(C(=N)N)cc2)C3)cc1", "note": "(stereo not given)", "values": [
      {"measurement": "Survival", "setting": "[1]", "result": 31.25, "unit": "days"},
      {"measurement": "IC50", "setting": "L6", "result": 8900, "unit": "nM"},
      {"measurement": "Kd", "setting": "[3]", "result": 250, "unit": "nM"},
      {"measurement": "Survival", "setting": "[4]", "result": ">60", "unit": "days"},
      {"measurement": "IC50", "setting": "Plasmodium falciparum", "result": 85, "unit": "nM"},
      {"measurement": "IC50", "setting": "[2]", "result": 14, "unit": "nM"}
    ]},
    {"smiles": "N=C(N)c1ccc(-c2ccc(-c3ccc(C(=N)N)cn3)o2)cc1", "values": [
      {"measurement": "Survival", "setting": "[1]", "result": ">54.5", "unit": "days"},
      {"measurement": "IC50", "setting": "Plasmodium falciparum", "result": 6.5, "unit": "nM"},
      {"measurement": "IC50", "setting": "[2]", "result": 6.5, "unit": "nM"}
    ]},
    {"smiles": "CO/N=C(\\N)c1ccc(-c2cc(C)c3nc(-c4ccc(/C(N)=N\\OC)cc4)cn3c2)cc1", "values": [
      {"measurement": "IC50", "setting": "L6", "result": 9500, "unit": "nM"},
      {"measurement": "Survival", "setting": "[5]", "result": ">20.25", "unit": "days"},
      {"measurement": "IC50", "setting": "Plasmodium falciparum", "result": 614, "unit": "nM"},
      {"measurement": "IC50", "setting": "[2]", "result": 2370, "unit": "nM"}
    ]},
    {"smiles": "Cc1cc(-c2ccc(C(=N)N)cc2)cn2cc(-c3ccc(C(=N)N)cc3)nc12", "values": [
      {"measurement": "Survival", "setting": "[1]", "result": 14.75, "unit": "days"},
      {"measurement": "IC50", "setting": "L6", "result": 7400, "unit": "nM"},
      {"measurement": "IC50", "setting": "Plasmodium falciparum", "result": 23, "unit": "nM"},
      {"measurement": "IC50", "setting": "[2]", "result": 38, "unit": "nM"}
    ]},
    {"smiles": "Cc1cc2nc(-c3ccc(C(=N)N)cc3)cn2cc1-c1ccc(C(=N)N)cc1", "values": [
      {"measurement": "Survival", "setting": "[1]", "result": ">37.25", "unit": "days"},
      {"measurement": "IC50", "setting": "L6", "result": 6800, "unit": "nM"},
      {"measurement": "IC50", "setting": "Plasmodium falciparum", "result": 27, "unit": "nM"},
      {"measurement": "IC50", "setting": "[2]", "result": 13, "unit": "nM"}
    ]},
    {"smiles": "CONC(=N)c1ccc(-c2ccc(-c3ccc(C(=N)NOC)cc3)o2)cc1", "note": "[PAFURAMIDINE]", "values": [
      {"measurement": "Survival", "setting": "[5]", "result": ">60", "unit": "days"}
    ]},
    {"smiles": "CO/N=C(\\N)c1ccc(-c2ccc(-c3ccc(/C(N)=N/OC)cn3)o2)cc1", "values": [
      {"measurement": "Survival", "setting": "[6]", "result": ">60", "unit": "days"},
      {"measurement": "Survival", "setting": "[5]", "result": ">60", "unit": "days"}
    ]},
    {"smiles": "CO/N=C(\\N)c1ccc(-c2ccc3nc(-c4ccc(/C(N)=N\\OC)cc4)cn3c2)cc1", "values": [
      {"measurement": "IC50", "setting": "L6", "result": 6900, "unit": "nM"},
      {"measurement": "Survival", "setting": "[5]", "result": 10.75, "unit": "days"},
      {"measurement": "IC50", "setting": "Plasmodium falciparum", "result": 181, "unit": "nM"},
      {"measurement": "IC50", "setting": "[2]", "result": 825, "unit": "nM"}
    ]},
    {"smiles": "CO/N=C(\\N)c1ccc(-c2cn3cc(-c4ccc(/C(N)=N\\OC)cc4)nc3c(C)c2C)cc1", "values": [
      {"measurement": "Survival", "setting": "[5]", "result": 15.5, "unit": "days"},
      {"measurement": "IC50", "setting": "Plasmodium falciparum", "result": 3250, "unit": "nM"},
      {"measurement": "IC50", "setting": "[2]", "result": 7210, "unit": "nM"}
    ]},
    {"smiles": "N=C(N)c1ccc(-c2ccc(-c3ccc(C(=N)N)cc3)o2)cc1", "note": "[FURAMIDINE]", "values": [
      {"measurement": "Survival", "setting": "[1]", "result": 35.5, "unit": "days"}
    ]}
  ]
}
